Experimental data reported in ChEMBL document CHEMBL4049443, “Discovery of 2-[[2-Ethyl-6-[4-[2-(3-hydroxyazetidin-1-yl)-2-oxoethyl]piperazin-1-yl]-8-methylimidazo[1,2-a]pyridin-3-yl]methylamino]-4-(4-fluorophenyl)thiazole-5-carbonitrile (GLPG1690), a First-in-Class Autotaxin Inhibitor Undergoing Clinical Evaluation for the Treatment of Idiopathic Pulmonary …” (J Med Chem, 2017).
Active and inactive are the calls of the source.

Experiments:
Assay type in all cases: functional, organism-based
Mus musculus [1] = experiment: Anti-fibrotic activity in BML-induced pulmonary fibrosis C57BL/6 mouse model assessed as reduction in fibrous area with severe distortion of lung structure at 50 mg/kg, po administered bid with 7.5 hrs interval between 2 doses for 21 days relative to control
Method in brief: (§1)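 Male C57Bl/6 mice, 11 weeks at delivery, anesthetized and given intranasal bleomycin 30 μg/50 μL; PBS controls. Oral dosing twice daily, 7.5 h apart, 10 mL/kg, from challenge day for 21 days: test agent in PEG 200/0.5% MC, pirfenidone in 0.5% CMC, vehicle controls; 14−24 mice per group. Lungs stained by Mallory method, scored 1–5 (Matsuse-modified Ashcroft) as mean of 10 low-power fields; group median, Mann−Whitney.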

Mus musculus [2] = experiment: Anti-fibrotic activity in BML-induced pulmonary fibrosis C57BL/6 mouse model assessed as reduction in fibrotic thickening of aveolar/bronchial walls at 50 mg/kg, po administered bid with 7.5 hrs interval between 2 doses for 21 days relative to control; method in brief: as §1
Mus musculus [3] = experiment: Anti-fibrotic activity in BML-induced pulmonary fibrosis C57BL/6 mouse model assessed as reduction in fibrosis with damage of pulmonary structure at 50 mg/kg, po administered bid with 7.5 hrs interval between 2 doses for 21 days relative to control; method in brief: as §1

Measured: Activity

Cc1ccc(=O)n(-c2ccccc2)c1
active: all assays above
